# Assay results gathered from unrelated publications.
# Lines come from different studies, so protocols differ.
# Target: Serine/threonine-protein kinase ULK2 (ULK2, Homo sapiens, UniProt Q8IYT8)
# One construct used (Q8IYT8 1-1036): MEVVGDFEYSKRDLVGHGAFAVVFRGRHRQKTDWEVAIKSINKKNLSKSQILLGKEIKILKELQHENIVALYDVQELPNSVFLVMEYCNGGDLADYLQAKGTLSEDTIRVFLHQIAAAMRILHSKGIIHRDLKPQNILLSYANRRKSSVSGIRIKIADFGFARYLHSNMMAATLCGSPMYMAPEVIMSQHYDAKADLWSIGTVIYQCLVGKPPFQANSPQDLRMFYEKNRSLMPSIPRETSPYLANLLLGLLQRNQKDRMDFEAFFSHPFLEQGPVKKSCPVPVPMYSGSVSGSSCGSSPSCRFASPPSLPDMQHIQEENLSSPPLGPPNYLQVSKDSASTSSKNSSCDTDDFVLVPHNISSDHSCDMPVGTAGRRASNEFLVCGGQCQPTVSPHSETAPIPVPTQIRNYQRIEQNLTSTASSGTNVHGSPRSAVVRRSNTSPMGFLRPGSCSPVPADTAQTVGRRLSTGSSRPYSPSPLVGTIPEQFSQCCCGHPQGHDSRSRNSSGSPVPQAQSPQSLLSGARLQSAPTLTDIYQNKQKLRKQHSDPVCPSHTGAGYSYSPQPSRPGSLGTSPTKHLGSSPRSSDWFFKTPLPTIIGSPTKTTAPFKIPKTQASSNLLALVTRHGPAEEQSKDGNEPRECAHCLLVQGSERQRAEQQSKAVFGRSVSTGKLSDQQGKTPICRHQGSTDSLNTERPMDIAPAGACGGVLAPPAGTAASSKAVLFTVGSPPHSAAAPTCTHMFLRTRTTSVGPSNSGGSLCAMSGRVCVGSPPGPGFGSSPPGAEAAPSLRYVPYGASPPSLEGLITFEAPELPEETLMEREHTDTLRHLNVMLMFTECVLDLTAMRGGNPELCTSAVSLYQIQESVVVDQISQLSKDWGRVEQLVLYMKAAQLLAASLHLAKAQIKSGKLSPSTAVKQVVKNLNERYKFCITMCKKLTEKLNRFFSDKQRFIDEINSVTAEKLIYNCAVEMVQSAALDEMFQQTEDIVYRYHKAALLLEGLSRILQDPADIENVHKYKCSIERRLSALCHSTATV
Compound,read-out,action,method,concentration,quantity,value
COc1ncccc1-c1cnn2ccc(N3CCN(C(=O)OC(C)C)CC3)nc12,binding,,competition with immobilised ligand,1 µM,remaining binding,70%
Cn1cncc1[C@](O)(COc1ccc(C#N)cc1-c1ccc(OC(F)(F)F)cc1)c1ccc(C#N)cc1,cell-free assay,,competition with immobilised ligand,1 µM,remaining binding,100%
COc1cc(Nc2ncc(F)c(Nc3ccc4c(n3)NC(=O)C(C)(C)O4)n2)cc(OC)c1OC,binding,,,10 µM,inhibition,100%
O=c1[nH]c2ccccc2n1C1CCN(Cc2ccc(-c3[nH]c4cc5ncnc5cc4nc3-c3ccccc3)cc2)CC1,cell-free assay,,,0.5 µM,remaining signal,106%
C#Cc1n[nH]c2c(-c3cn([C@@H](C)c4ccccc4)c(=O)[nH]c3=O)cc(F)cc12,enzyme activity,inhibitor,,0.1 µM,inhibition,-3.5%
CC(C)(C)c1cc(C=C(C#N)C#N)cc(Br)c1O,enzyme activity,inhibitor,,0.5 µM,remaining activity,103%
Cc1nn(C)cc1-c1nc2c(N3CCN(Cc4ccc(Cl)cc4)CC3)c(Cl)cnc2[nH]1,binding,,competition with immobilised ligand,1 µM,remaining binding,100%
Nc1ncc(-c2nc(N3CCOCC3)nc(N3CCOCC3)n2)c(C(F)F)n1,binding,,competition with immobilised ligand,10 µM,remaining binding,72%
C#Cc1n[nH]c2c(-c3cn(C(C)c4ccccn4)c(=O)[nH]c3=O)cc(F)cc12 (stereo not drawn),enzyme activity,inhibitor,,1 µM,inhibition,8.6%
